# Tests used:
# HeLa cells [1] = experiment: Mitochondrial membrane potential; format: cell-based, human; conditions: JC-1, 24 or 48 h
# Procedure, shortened: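 HeLa cells exposed to the test compound at the stated concentrations for 24 or 48 h, with DMSO at no more than 0.25%, then stained with the lipophilic cationic dye JC-1 to monitor mitochondrial membrane potential. Values are the mean ± SEM of three independent experiments.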
# HeLa cells [2] = experiment: ROS production; format: cell-based, human; conditions: HE or H2-DCFDA, 24 or 48 h
# Procedure, shortened: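 After 24 or 48 h exposure to the test compound (DMSO at most 0.25%), cells were stained with hydroethidine (HE) or H2-DCFDA and ROS were read by flow cytometry. Results are the mean ± SEM from three independent experiments.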
# [3] = Cytotoxicity for resting peripheral blood lymphocytes; format: cell-based; conditions: human
# Procedure, shortened: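 Donor PBLs were separated on a Lymphoprep gradient, washed, and kept overnight in RPMI-1640 with 10% FBS. Nonadherent cells were resuspended at 5 × 10^5 cells/mL without PHA (resting) and exposed to graded compound for 72 h. Viability was read by MTT. IC50 is given as mean ± SEM from three separate experiments.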
# HeLa cells [4] = experiment: Western blot analysis of cell cycle and apoptosis proteins; format: cell-based, human
# Procedure, shortened: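 HeLa cells were treated for 24 or 48 h. They were washed twice in ice-cold PBS and lysed on ice for 30 min, and the lysates were cleared at 15000g, 4 °C, 10 min. Protein was measured by BCA, and 20 μg per lane was run on 7.5–15% SDS–PAGE, then blotted to PVDF and blocked overnight at 4 °C. Membranes were probed 2 h at room temperature for cyclin B, p-cdc2 Tyr15, PARP and Xiap, with peroxidase secondary for 60 min and ECL detection. They were stripped and reprobed for β-actin.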
# [5] = test system: panel of seven human cancer cell lines; experiment: Antiproliferative activity across the panel of seven human cancer cell lines; format: cell-based; conditions: read-out: IC50 values across the cell line panel
# Procedure, shortened: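 Jurkat, SEM and HL-60 cells were grown in RPMI-1640; MCF-7, A549, HeLa and HT-29 cells in DMEM; both with 10% FBS plus penicillin/streptomycin. 8 × 10^3 cells/well were held 18 h at 37 °C, 5% CO2, then given fresh medium with graded compound (DMSO ≤0.25%) for 72 h. Viability was read by MTT. […] Mean ± SE, ≥3 independent experiments.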
# HeLa cells [6] = experiment: Annexin-V/PI apoptosis assay; format: cell-based, human; conditions: 24 or 48 h, concentration- and time-dependent
# [7] = Cytotoxicity for PHA-stimulated peripheral blood lymphocytes; format: cell-based; conditions: human, PHA-stimulated (proliferating) peripheral blood lymphocytes
# Procedure, shortened: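 PBLs from healthy donors were isolated on a Lymphoprep gradient, washed, and rested overnight at 1.0 × 10^6 cells/mL in RPMI-1640 with 10% FBS. Nonadherent cells were reseeded at 5 × 10^5 cells/mL in growth medium containing 2.5 μg/mL PHA. Graded compound was added and viability read by MTT after 72 h. IC50 is given as mean ± SEM of three separate experiments.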
# [8] = test system: Jurkat, HT-29, and HeLa cells; experiment: Cell cycle analysis by flow cytometry; format: cell-based, human; conditions: for lowest concentration giving a rise in G2/M cells: 24 h treatment
# Procedure, shortened: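 Cells were treated for 24 h with graded compound concentrations (HeLa: 5 × 10^5 exponentially growing cells). They were collected, fixed in ice-cold 70% ethanol, and treated with lysis buffer containing RNase A and 0.1% Triton X-100. After PI staining, DNA content was read by flow cytometry. Cell-cycle phase percentages came from DNA histogram analysis.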
# [9] = test system: BNL 1ME A.7R.1 allografts; experiment: Syngeneic hepatocellular carcinoma allograft model; format: in vivo, Balb/c mice; conditions: 5 mg/kg ip daily for seven days
# Procedure, shortened: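 Male Balb/c mice, 8 weeks old, received 10^7 syngeneic hepatocarcinoma cells in 200 μL sterile PBS subcutaneously in the dorsal region. At ~100 mm3, fifteen mice were randomised into three groups of five. Groups got vehicle (0.9% NaCl, 5% PEG 400, 0.5% Tween 80), test compound, or reference, each at 5 mg/kg ip daily for 7 days. Body weight was tracked as mean ± SEM; two-sided Student's t test.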
# A549-T12 = experiment: Cell growth inhibition, drug-resistant cell line study; format: cell-based, human; conditions: for IC50: Homo sapiens; for resistance ratio: IC50 A549-T12 / IC50 A549
# Procedure, shortened: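 Cells seeded at 8 × 10^3 per well and preincubated 18 h at 37 °C in humidified 5% CO2. Medium then replaced with fresh medium holding test compound at several concentrations (10 mM DMSO stocks; final DMSO ≤0.25%) for 72 h at 37 °C. Viability by MTT. […] Parental A549 grown in DMEM with 10% FBS.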
# A549 = experiment: In vitro cell growth inhibition; format: cell-based; conditions: Homo sapiens
smiles,measurement,setting,value
"COC(=O)c1sc2cc(OC)ccc2c1Nc1cc(OC)c(OC)c(OC)c1 [4i, Methyl 6-Methoxy-3-[(3,4,5-trimethoxyphenyl)amino]-1-benzo-[b]thiophene-2-carboxylate]",proportion of cells with depolarized mitochondria,HeLa cells [1],time- and concentration-dependent increase
same,ROS production vs control cells,HeLa cells [2],induced the production of significant amounts of ROS
same,IC50 at 72 h,[3],> 10000 nM
same,cyclin B expression,"HeLa cells [4]; 10 or 100 nM, 24 or 48 h",no significant variations
same,expression of phosphorylated cdc2 (Tyr15),"HeLa cells [4]; 10 or 100 nM, 24 or 48 h",dramatic decrease
same,concentration at which PARP cleavage was detectable,HeLa cells [4]; 24 h,10 nM
same,Xiap expression,"HeLa cells [4]; 24 h, even at 10 nM",almost eliminated
same,caspase activation,"HeLa cells [4]; Western blot, HeLa",induced proteolytic cleavage of caspase-9 and caspase-3
same,IC50,[5],0.28 to 10 nM
same,annexin-V-positive cells vs control,HeLa cells [6],accumulation of annexin-V-positive cells
same,IC50 at 72 h,[7],2800 ± 1200 nM
same,cells arrested in G2/M,"[8]; 24 h, at higher concentrations",more than 80%
same,lowest concentration giving a rise in G2/M cells,[8],20 nM
same,body weight change during treatment,[9],only a small decrease in body weight
"COC(=O)c1sc2ncccc2c1Nc1cc(OC)c(OC)c(OC)c1 [4l, Methyl 3-[(3,4,5-Trimethoxyphenyl)amino]thieno[2,3-b]pyridine-2-carboxylate]",IC50,A549-T12,12.6 ± 2.9 nM
same,resistance ratio,A549-T12,1.5
same,IC50,A549,8.5 ± 1.9 nM
"CCOC(=O)c1sc2ncccc2c1Nc1cc(OC)c(OC)c(OC)c1 [4m, Ethyl 3-[(3,4,5-Trimethoxyphenyl)amino]thieno[2,3-b]pyridine-2-carboxylate]",IC50,A549-T12,19.5 ± 2.3 nM
same,resistance ratio,A549-T12,1.2
same,IC50,A549,16.2 ± 4.4 nM
"COC(=O)c1sc2nc(C)ccc2c1Nc1cc(OC)c(OC)c(OC)c1 [4n, Methyl 6-Methyl-3-[(3,4,5-trimethoxyphenyl)amino]thieno[2,3-b]pyridine-2-carboxylate]",proportion of cells with depolarized mitochondria,HeLa cells [1],time- and concentration-dependent increase
same,ROS production vs control cells,HeLa cells [2],induced the production of significant amounts of ROS
same,IC50 at 72 h,[3],> 10000 nM
same,annexin-V-positive cells vs control,HeLa cells [6],accumulation of annexin-V-positive cells
same,lowest concentration giving a rise in G2/M cells,[8],20 nM
